The source made the active and inactive calls. The rule behind the calls is not given here.
Columns and labels:
HUVEC [1] = test: Cytotoxicity against HUVEC cell at 25 ug/ml after 6 days; assay type: cell-based; conditions: human, 144 h
Summary of the method: (§1)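 HUVEC (passages 2–4) seeded at 4×10^3 cells/well in medium 199 with 20% human adult serum, washed after 8 h, then given medium 199 with 5% human adult serum ± sample (from 0.5% stocks in PEG 400 33%). Growth was scored microscopically every other day for 6 days against 5% serum (negative) and 30% serum (positive) controls, with toxicity graded.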

HUVEC [2] = test: Cytotoxicity against HUVEC cell at 5 ug/ml after 6 days; assay type: cell-based; conditions: human, 144 h; summary of the method: as §1
HUVEC [3] = test: Cytotoxicity against HUVEC cell at 2.5 ug/ml after 6 days; assay type: cell-based; conditions: human, 144 h; summary of the method: as §1
HUVEC [4] = test: Induction of HUVEC cell proliferation at 0.25 ug/ml after 6 days; assay type: functional, cell-based; conditions: Homo sapiens
Summary of the method: (§2)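 HUVEC (passage 2–4) seeded at 4×10^3 cells/well in medium 199 with 20% human adult serum; after 8 h washed twice, then exposed to medium 199 with 5% human adult serum ± sample. Samples were 0.5% stocks in 33% PEG 400, diluted into the medium. Growth was scored microscopically every other day for 6 days against 5% serum (negative) and 30% serum (positive) controls.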

HUVEC [5] = test: Effect on HUVEC cells proliferation assessed as inhibition of [3H]thymidine incorporation at 1.9531 ug/ml after 90 hrs by liquid scintillation counting; assay type: functional; conditions: Homo sapiens
Summary of the method: (§3)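 HUVEC seeded at 10×10^3 cells/well, washed after 6 h, then exposed 90 h to twofold dilutions in medium 199 with 2% human adult serum. Pulsed 6 h with 1 μCi [3H]thymidine, TCA-fixed, lysed in 0.1% SDS/0.2 N NaOH, scintillation counted. Incorporation per cell (cpm/cells counted) relative to untreated control gave % inhibition.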

HUVEC [6] = test: Effect on HUVEC cells proliferation assessed as inhibition of [3H]thymidine incorporation at 0.9766 ug/ml after 90 hrs by liquid scintillation counting; assay type: functional; conditions: Homo sapiens; summary of the method: as §3
HUVEC [7] = test: Effect on HUVEC cells proliferation assessed as inhibition of [3H]thymidine incorporation at 0.4883 ug/ml after 90 hrs by liquid scintillation counting; assay type: functional; conditions: Homo sapiens; summary of the method: as §3
HUVEC [8] = test: Cytotoxicity against HUVEC cell at 250 ug/ml after 6 days; assay type: cell-based; conditions: human, 144 h; summary of the method: as §2
HUVEC [9] = test: Induction of HUVEC cell proliferation at 2.5 ug/ml after 6 days; assay type: functional, cell-based; conditions: Homo sapiens; summary of the method: as §2
HUVEC [10] = test: Effect on HUVEC cells proliferation assessed as viable cells at 250 ug/ml after 90 hrs relative to negative control; assay type: functional; conditions: Homo sapiens, read-out: Activity
Summary of the method: (§4)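 HUVEC seeded at 10×10^3 cells/well in 20% serum medium. After 6 h, washed and exposed to twofold sample dilutions (250 down to 0.49 μg/ml) in medium 199 with 2% human adult serum for 90 h plus a 6 h thymidine pulse. Cells counted under an inverted microscope after TCA fixation, as % of untreated control.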

HUVEC [11] = test: Effect on HUVEC cells proliferation assessed as [3H]thymidine incorporation at 7.8125 ug/ml after 90 hrs by liquid scintillation counting relative to negative control; assay type: functional, Homo sapiens
Summary of the method: (§5)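 HUVEC seeded at 10×10^3 cells/well in medium 199 with 20% human adult serum. After 6 h, washed, then given twofold sample dilutions in medium 199 with 2% human adult serum, 37°, 5% CO2, 90 h. Then 1 μCi [3H]thymidine/well for 6 h. TCA-fixed, DNA solubilized in SDS/NaOH at 60° for 2 h, scintillation counted. cpm/cell expressed as % of untreated control.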

HUVEC [12] = test: Effect on HUVEC cells proliferation assessed as viable cells at 125 ug/ml after 90 hrs relative to negative control; assay type: functional; conditions: Homo sapiens, read-out: Activity; summary of the method: as §4
HUVEC [13] = test: Effect on HUVEC cells proliferation assessed as viable cells at 62.5 ug/ml after 90 hrs relative to negative control; assay type: functional; conditions: Homo sapiens, read-out: Activity; summary of the method: as §4
HUVEC [14] = test: Effect on HUVEC cells proliferation assessed as viable cells at 31.25 ug/ml after 90 hrs relative to negative control; assay type: functional; conditions: Homo sapiens, read-out: Activity; summary of the method: as §4
HUVEC [15] = test: Effect on HUVEC cells proliferation assessed as viable cells at 15.625 ug/ml after 90 hrs relative to negative control; assay type: functional; conditions: Homo sapiens, read-out: Activity; summary of the method: as §4
HUVEC [16] = test: Effect on HUVEC cells proliferation assessed as viable cells at 7.8125 ug/ml after 90 hrs relative to negative control; assay type: functional; conditions: Homo sapiens, read-out: Activity; summary of the method: as §4
HUVEC [17] = test: Effect on HUVEC cells proliferation assessed as viable cells at 3.9062 ug/ml after 90 hrs relative to negative control; assay type: functional; conditions: Homo sapiens, read-out: Activity; summary of the method: as §4
HUVEC [18] = test: Effect on HUVEC cells proliferation assessed as viable cells at 1.9531 ug/ml after 90 hrs relative to negative control; assay type: functional; conditions: Homo sapiens, read-out: Activity; summary of the method: as §4
HUVEC [19] = test: Effect on HUVEC cells proliferation assessed as viable cells at 0.9766 ug/ml after 90 hrs relative to negative control; assay type: functional; conditions: Homo sapiens, read-out: Activity; summary of the method: as §4
HUVEC [20] = test: Effect on HUVEC cells proliferation assessed as viable cells at 0.4883 ug/ml after 90 hrs relative to negative control; assay type: functional; conditions: Homo sapiens, read-out: Activity; summary of the method: as §4
HUVEC [21] = test: Effect on HUVEC cells proliferation assessed as [3H]thymidine incorporation at 125 ug/ml after 90 hrs by liquid scintillation counting relative to negative control; assay type: functional, Homo sapiens; summary of the method: as §5
HUVEC [22] = test: Effect on HUVEC cells proliferation assessed as [3H]thymidine incorporation at 62.5 ug/ml after 90 hrs by liquid scintillation counting relative to negative control; assay type: functional, Homo sapiens; summary of the method: as §5
HUVEC [23] = test: Effect on HUVEC cells proliferation assessed as [3H]thymidine incorporation at 31.25 ug/ml after 90 hrs by liquid scintillation counting relative to negative control; assay type: functional, Homo sapiens; summary of the method: as §5
HUVEC [24] = test: Effect on HUVEC cells proliferation assessed as [3H]thymidine incorporation at 15.625 ug/ml after 90 hrs by liquid scintillation counting relative to negative control; assay type: functional, Homo sapiens; summary of the method: as §5
HUVEC [25] = test: Effect on HUVEC cells proliferation assessed as [3H]thymidine incorporation at 3.9062 ug/ml after 90 hrs by liquid scintillation counting relative to negative control; assay type: functional, Homo sapiens; summary of the method: as §5
HUVEC [26] = test: Effect on HUVEC cells proliferation assessed as [3H]thymidine incorporation at 1.9531 ug/ml after 90 hrs by liquid scintillation counting relative to negative control; assay type: functional, Homo sapiens; summary of the method: as §5
HUVEC [27] = test: Effect on HUVEC cells proliferation assessed as [3H]thymidine incorporation at 0.9766 ug/ml after 90 hrs by liquid scintillation counting relative to negative control; assay type: functional, Homo sapiens; summary of the method: as §5
HUVEC [28] = test: Effect on HUVEC cells proliferation assessed as [3H]thymidine incorporation at 0.4883 ug/ml after 90 hrs by liquid scintillation counting relative to negative control; assay type: functional, Homo sapiens; summary of the method: as §5
HUVEC [29] = test: Effect on HUVEC cells proliferation assessed as inhibition of [3H]thymidine incorporation at 125 ug/ml after 90 hrs by liquid scintillation counting; assay type: functional; conditions: Homo sapiens; summary of the method: as §3
HUVEC [30] = test: Effect on HUVEC cells proliferation assessed as inhibition of [3H]thymidine incorporation at 62.5 ug/ml after 90 hrs by liquid scintillation counting; assay type: functional; conditions: Homo sapiens; summary of the method: as §3
HUVEC [31] = test: Effect on HUVEC cells proliferation assessed as inhibition of [3H]thymidine incorporation at 31.25 ug/ml after 90 hrs by liquid scintillation counting; assay type: functional; conditions: Homo sapiens; summary of the method: as §3
HUVEC [32] = test: Effect on HUVEC cells proliferation assessed as inhibition of [3H]thymidine incorporation at 15.625 ug/ml after 90 hrs by liquid scintillation counting; assay type: functional; conditions: Homo sapiens; summary of the method: as §3
HUVEC [33] = test: Effect on HUVEC cells proliferation assessed as inhibition of [3H]thymidine incorporation at 7.8125 ug/ml after 90 hrs by liquid scintillation counting; assay type: functional; conditions: Homo sapiens; summary of the method: as §3
HUVEC [34] = test: Effect on HUVEC cells proliferation assessed as inhibition of [3H]thymidine incorporation at 3.9062 ug/ml after 90 hrs by liquid scintillation counting; assay type: functional; conditions: Homo sapiens; summary of the method: as §3
HUVEC [35] = test: Induction of HUVEC cell proliferation at 50 ug/ml after 6 days; assay type: functional, cell-based; conditions: Homo sapiens; summary of the method: as §2

SMILES: COc1ccc2c(=O)oc3c(OC)cc(CCN(C)C)c4c(=O)oc1c2c34 [TASPINE]
- Activity (HUVEC [1]): Toxic
- Activity (HUVEC [2]): Toxic
- Activity (HUVEC [3]): Toxic
- Activity (HUVEC [4]): inactive

SMILES: COc1ccc([C@H]2Oc3c(OC)cc(CCCO)cc3[C@@H]2CO)cc1OC
- inhibition at 1.9531 µg/mL (HUVEC [5]): 48%
- inhibition at 0.9766 µg/mL (HUVEC [6]): 32%
- inhibition at 0.4883 µg/mL (HUVEC [7]): -1%
- Activity (HUVEC [8]): Toxic
- Activity (HUVEC [9]): inactive
- viability at 250 µg/mL (HUVEC [10]): 0%
- Activity (HUVEC [11]): 21%
- viability at 125 µg/mL (HUVEC [12]): 46%
- viability at 62.5 µg/mL (HUVEC [13]): 231%
- viability at 31.25 µg/mL (HUVEC [14]): 185%
- viability at 15.625 µg/mL (HUVEC [15]): 169%
- viability at 7.8125 µg/mL (HUVEC [16]): 123%
- viability at 3.9062 µg/mL (HUVEC [17]): 123%
- viability at 1.9531 µg/mL (HUVEC [18]): 123%
- viability at 0.9766 µg/mL (HUVEC [19]): 108%
- viability at 0.4883 µg/mL (HUVEC [20]): 108%
- Activity (HUVEC [21]): 3%
- Activity (HUVEC [22]): 2%
- Activity (HUVEC [23]): 7%
- Activity (HUVEC [24]): 13%
- Activity (HUVEC [25]): 29%
- Activity (HUVEC [26]): 52%
- Activity (HUVEC [27]): 68%
- Activity (HUVEC [28]): 101%
- inhibition at 125 µg/mL (HUVEC [29]): 97%
- inhibition at 62.5 µg/mL (HUVEC [30]): 98%
- inhibition at 31.25 µg/mL (HUVEC [31]): 93%
- inhibition at 15.625 µg/mL (HUVEC [32]): 87%
- inhibition at 7.8125 µg/mL (HUVEC [33]): 79%
- inhibition at 3.9062 µg/mL (HUVEC [34]): 71%

SMILES: COc1ccc([C@H]2Oc3c(O)cc(CCCO)cc3[C@@H]2CO)cc1OC
- Activity (HUVEC [8]): Toxic
- Activity (HUVEC [35]): inactive
